The values that follow come from ChEMBL document CHEMBL4330096, “Discovery of potent and selective 5-azaindazole inhibitors of leucine-rich repeat kinase 2 (LRRK2) - Part 1” (Bioorg Med Chem Lett, 2019).

The term inhibition denotes the percentage by which the read-out fell short of the control. The low end stands for a weak effect, the high end for a strong effect.

Data set [1] is described as follows: Stability in human liver microsomes assessed as compound turnover rate measured after 40 mins. The note with it: read-out: Drug metabolism. The data set is classed as ADME, Microsome. The procedure, abridged:
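In vitro incubation of compound with liver microsomes: human (HLM) for 40 min, mouse (MLM) for 30 min. Reported as % turnover of parent compound.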

For data set [2], the target named is T1, Inhibitor of nuclear factor kappa-B kinase subunit beta (Homo sapiens) (UniProt O14920).
T1 sequence (whole entry): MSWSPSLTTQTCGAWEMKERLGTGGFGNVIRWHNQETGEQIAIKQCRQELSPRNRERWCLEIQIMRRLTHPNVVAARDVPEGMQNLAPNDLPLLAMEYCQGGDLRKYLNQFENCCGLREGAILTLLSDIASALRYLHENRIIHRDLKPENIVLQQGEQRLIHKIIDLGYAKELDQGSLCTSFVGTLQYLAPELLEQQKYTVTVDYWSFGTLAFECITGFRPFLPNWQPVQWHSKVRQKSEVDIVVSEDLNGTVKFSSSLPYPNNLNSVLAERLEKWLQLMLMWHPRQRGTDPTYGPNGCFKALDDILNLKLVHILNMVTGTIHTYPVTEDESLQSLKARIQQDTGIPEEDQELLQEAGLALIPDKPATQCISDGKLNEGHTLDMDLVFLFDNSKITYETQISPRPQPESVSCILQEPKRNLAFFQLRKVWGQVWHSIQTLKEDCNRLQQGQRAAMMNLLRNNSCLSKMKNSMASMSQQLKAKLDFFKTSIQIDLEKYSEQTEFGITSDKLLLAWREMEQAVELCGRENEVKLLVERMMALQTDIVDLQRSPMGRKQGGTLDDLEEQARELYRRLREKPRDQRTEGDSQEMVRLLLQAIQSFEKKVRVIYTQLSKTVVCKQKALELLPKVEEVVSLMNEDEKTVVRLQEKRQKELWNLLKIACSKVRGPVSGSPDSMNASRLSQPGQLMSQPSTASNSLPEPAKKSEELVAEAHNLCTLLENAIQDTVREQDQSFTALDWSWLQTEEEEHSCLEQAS
Nature of the data set: Inhibition of IKKb (unknown origin) at 10 uM relative to control. The procedure, abridged:
(§1)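 Single-point screen of each compound against a panel of 59 protein kinases, at 1 or 10 μM. The panel data are also summarised as a rescaled geometric mean selectivity score.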

Data set [3] deals with T2, Ephrin type-B receptor 3 (Homo sapiens) (UniProt P54753).
T2 sequence (whole entry): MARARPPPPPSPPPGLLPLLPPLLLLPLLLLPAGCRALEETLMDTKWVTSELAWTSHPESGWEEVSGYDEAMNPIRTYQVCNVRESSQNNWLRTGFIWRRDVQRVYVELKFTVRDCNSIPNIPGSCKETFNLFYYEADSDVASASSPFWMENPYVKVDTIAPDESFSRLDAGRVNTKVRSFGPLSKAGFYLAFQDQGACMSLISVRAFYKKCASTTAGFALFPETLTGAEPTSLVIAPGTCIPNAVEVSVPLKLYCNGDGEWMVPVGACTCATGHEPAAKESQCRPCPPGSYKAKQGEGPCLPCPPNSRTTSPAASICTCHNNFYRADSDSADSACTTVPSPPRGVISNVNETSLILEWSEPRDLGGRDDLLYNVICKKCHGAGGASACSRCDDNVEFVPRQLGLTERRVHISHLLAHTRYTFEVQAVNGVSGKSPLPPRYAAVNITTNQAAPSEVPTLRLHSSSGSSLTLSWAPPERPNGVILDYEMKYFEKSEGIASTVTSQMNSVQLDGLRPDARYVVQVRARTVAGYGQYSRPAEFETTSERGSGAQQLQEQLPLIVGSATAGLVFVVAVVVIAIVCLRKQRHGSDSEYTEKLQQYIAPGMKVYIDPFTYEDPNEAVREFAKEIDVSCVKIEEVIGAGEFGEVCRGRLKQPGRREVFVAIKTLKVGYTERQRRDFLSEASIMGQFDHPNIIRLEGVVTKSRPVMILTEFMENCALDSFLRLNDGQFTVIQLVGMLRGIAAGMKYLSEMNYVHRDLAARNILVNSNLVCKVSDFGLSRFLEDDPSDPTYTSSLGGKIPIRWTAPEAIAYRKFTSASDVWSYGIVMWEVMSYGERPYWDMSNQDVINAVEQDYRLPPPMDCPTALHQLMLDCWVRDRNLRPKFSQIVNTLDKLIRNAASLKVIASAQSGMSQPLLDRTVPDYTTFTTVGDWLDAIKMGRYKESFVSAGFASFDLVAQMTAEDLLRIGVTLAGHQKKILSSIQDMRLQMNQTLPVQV
Nature of the data set: Inhibition of EPHB3 (unknown origin) at 10 uM relative to control. Summed up:
as §1

Data set [4] has as its target T3, Eukaryotic elongation factor 2 kinase (Homo sapiens) (UniProt O00418).
T3 sequence (whole entry): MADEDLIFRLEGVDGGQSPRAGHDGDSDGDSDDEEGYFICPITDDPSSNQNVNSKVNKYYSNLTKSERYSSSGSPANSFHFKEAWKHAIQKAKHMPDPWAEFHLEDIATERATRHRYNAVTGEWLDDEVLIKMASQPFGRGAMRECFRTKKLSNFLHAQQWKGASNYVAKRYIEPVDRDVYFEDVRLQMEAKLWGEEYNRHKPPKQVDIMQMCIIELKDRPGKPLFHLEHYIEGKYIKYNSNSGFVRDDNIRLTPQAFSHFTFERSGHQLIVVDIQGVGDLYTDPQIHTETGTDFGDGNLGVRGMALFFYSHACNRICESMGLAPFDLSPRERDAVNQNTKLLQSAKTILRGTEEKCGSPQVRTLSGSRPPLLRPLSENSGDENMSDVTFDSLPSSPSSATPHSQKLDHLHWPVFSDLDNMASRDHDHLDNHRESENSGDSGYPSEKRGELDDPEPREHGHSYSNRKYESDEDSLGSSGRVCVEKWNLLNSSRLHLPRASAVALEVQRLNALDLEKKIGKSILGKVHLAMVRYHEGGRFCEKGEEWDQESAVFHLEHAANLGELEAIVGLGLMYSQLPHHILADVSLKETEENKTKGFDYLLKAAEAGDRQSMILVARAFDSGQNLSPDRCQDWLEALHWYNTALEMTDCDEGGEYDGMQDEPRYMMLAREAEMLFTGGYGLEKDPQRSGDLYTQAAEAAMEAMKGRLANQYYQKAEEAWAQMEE
As to the kind of experiment: Inhibition of EF2K (unknown origin) at 10 uM relative to control. Summed up:
as §1

Data set [5] concerns the target Serine/threonine-protein kinase PAK 4 (Homo sapiens) (UniProt O96013). Nature of the data set: Inhibition of PAK4 (unknown origin) at 10 uM relative to control. Summed up: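 Single-concentration screen of each compound against a 59-protein-kinase panel, run at 10 µM or 1 µM. Activity relative to control is shown as a heat map across the panel.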
The target of data set [6] is Casein kinase 2 (Homo sapiens) (UniProt P67870+P68400+P19784+Q8NEV1). Nature of the data set: Inhibition of CK2 (unknown origin) at 10 uM relative to control. The data set is classed as protein assay. Summed up: as §1
For data set [7], the target named is Casein kinase I (Homo sapiens) (UniProt Q9HCP0+P78368+P48730+P49674+P48729). Nature of the data set: Inhibition of CK1 (unknown origin) at 10 uM relative to control. The data set is classed as protein assay. The procedure, abridged: as §1
For data set [8], the target named is Insulin-like growth factor 1 receptor (Homo sapiens) (UniProt P08069). Nature of the data set: Inhibition of IGF1R (unknown origin) at 10 uM relative to control. Summed up: as §1
Insulin-like growth factor 1 receptor (Homo sapiens), sequence (P08069 31-736 limits assumed): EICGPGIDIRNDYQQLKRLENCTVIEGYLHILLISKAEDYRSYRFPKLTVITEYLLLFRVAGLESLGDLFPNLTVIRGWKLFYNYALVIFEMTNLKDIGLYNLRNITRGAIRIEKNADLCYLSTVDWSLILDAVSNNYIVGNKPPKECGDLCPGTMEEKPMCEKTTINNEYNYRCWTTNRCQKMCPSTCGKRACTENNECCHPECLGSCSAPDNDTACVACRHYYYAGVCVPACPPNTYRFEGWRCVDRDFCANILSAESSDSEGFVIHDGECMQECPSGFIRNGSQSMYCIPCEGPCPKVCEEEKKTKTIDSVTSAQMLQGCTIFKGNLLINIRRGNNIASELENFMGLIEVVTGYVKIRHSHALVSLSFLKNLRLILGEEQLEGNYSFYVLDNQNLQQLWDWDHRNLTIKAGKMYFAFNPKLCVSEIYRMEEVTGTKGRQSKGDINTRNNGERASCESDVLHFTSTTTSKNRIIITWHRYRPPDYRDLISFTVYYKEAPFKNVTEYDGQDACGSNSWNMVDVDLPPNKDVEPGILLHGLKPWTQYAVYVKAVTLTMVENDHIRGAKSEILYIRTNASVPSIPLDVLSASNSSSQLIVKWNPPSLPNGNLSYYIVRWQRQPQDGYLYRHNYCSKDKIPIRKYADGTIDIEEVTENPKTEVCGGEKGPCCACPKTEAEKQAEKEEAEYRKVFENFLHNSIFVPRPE
Insulin-like growth factor 1 receptor (Homo sapiens), sequence (P08069 741-1367 limits assumed): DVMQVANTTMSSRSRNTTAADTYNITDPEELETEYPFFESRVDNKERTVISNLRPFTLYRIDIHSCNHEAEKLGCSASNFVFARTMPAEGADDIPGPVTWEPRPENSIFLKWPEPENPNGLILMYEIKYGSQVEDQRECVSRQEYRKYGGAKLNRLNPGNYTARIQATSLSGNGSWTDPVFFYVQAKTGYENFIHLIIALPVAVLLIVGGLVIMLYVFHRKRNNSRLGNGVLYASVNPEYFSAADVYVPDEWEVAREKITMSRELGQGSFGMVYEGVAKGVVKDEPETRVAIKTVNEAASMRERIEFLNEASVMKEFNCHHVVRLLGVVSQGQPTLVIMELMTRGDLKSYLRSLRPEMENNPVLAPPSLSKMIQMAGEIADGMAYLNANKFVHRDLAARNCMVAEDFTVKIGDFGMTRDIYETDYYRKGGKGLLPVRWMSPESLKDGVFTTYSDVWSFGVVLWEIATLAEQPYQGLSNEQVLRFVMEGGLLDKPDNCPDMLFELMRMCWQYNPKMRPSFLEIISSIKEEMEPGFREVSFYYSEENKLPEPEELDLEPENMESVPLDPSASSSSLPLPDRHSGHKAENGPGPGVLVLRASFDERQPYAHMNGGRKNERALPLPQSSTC

Serine/threonine-protein kinase PAK 4 (Homo sapiens), sequence (O96013 whole entry, looked up): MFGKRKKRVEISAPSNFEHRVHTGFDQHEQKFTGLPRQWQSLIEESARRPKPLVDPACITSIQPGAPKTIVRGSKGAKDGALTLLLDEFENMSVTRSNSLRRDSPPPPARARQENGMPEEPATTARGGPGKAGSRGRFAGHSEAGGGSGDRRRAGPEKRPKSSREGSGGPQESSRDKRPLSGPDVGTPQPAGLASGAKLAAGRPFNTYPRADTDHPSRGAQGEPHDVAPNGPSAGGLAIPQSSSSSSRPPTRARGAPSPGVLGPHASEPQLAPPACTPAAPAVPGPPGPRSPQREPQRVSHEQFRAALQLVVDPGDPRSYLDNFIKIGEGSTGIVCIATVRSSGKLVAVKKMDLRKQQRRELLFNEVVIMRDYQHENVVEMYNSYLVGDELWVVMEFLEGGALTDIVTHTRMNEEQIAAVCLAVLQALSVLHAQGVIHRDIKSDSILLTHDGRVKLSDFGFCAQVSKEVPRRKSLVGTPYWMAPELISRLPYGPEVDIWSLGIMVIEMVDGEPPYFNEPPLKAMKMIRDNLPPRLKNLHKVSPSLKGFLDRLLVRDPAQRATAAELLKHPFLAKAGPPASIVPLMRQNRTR

In the case of `c1cc(-c2n[nH]c3ccnc(OC4CCOCC4)c23)cc(N2CCOCC2)n1`, in data set [1], the metabolised at 40 min was found to be 43%.

As to `Cc1n[nH]c2ccnc(OC3CCCCC3)c12`, the inhibition in data set [2] is 35%; in data set [3], 92%; in data set [4], 0%; in data set [5] it was 85%; in data set [6], 41%; in data set [7] it was 86%. Further, the inhibition in data set [8] came to 98%. In addition, the metabolised at 40 min in data set [1] was 25%.

Consider `Cc1n[nH]c2ccnc(NC3CCCCC3)c12`, for which the inhibition in data set [2] stood at 29%; in data set [3] it was 39%; in data set [4] it was 0%; in data set [5], 40%; in data set [6] it was 45%; in data set [7], 27%. In data set [8], this compound came in with an inhibition of 88%. In addition, the metabolised at 40 min in data set [1] was 7%.

Turning to `Cc1n[nH]c2ccnc(Nc3ccccc3F)c12`, the inhibition in data set [2] was determined as 49%; in data set [3], 39%; in data set [4], 0%; in data set [5], 44%; in data set [6] it was 54%; in data set [7] it was 46%. The compound further came in with an inhibition in data set [8] of 81%.

With `CC(C)n1cc(-c2n[nH]c3ccnc(OC4CCOCC4)c23)cn1`, the metabolised at 40 min in data set [1] turned out to be 21%.

In data set [7], `Cc1n[nH]c2ccnc(Nc3ccc4ncsc4c3)c12` had an inhibition of 77%.
